One test relates to SK-OV-3. Kind of test: Cytotoxicity against human SKOV3 cells. It is filed as functional. Conditions: read-out: ED50 (the source's name).
For the next test, the system named is A549. Kind of test: Cytotoxicity against human A549 cells. Conditions: read-out: ED50 (the source's name). It is filed as functional.
Another test deals with HCT-15. Kind of test: Cytotoxicity against human HCT-15 cells. The class given is functional. Conditions: read-out: ED50 (the source's name).
Test [1] deals with Simian virus 40. Kind of test: Inhibition of SV40 DNA replication in human HeLa cells. Conditions: Betapolyomavirus macacae. The class given is functional, organism-based. An outline of the steps:
(§1)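 Cell-free SV40 replication using HeLa cytosolic extract, SV40 T-Ag (0.6 µg) and SV40 origin pUC DNA (0.3 µg). Buffer is 40 mM creatine phosphate-di-Tris pH 7.7, creatine kinase, 7 mM MgCl2, 0.5 mM DTT, 4 mM ATP, rNTPs, dNTPs and 25 µM [3H]dTTP. Incubated 90 min at 37 °C; acid-insoluble radioactivity measured. Products separated on 1% agarose gel and autoradiographed.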

A further test concerns XF498. The test is described as follows: Cytotoxicity against human XF498 cells. It is filed as functional. Conditions: read-out: ED50 (the source's name).
In test [2] the target is T1, DNA topoisomerase 1 (Homo sapiens) (UniProt P11387).
T1 sequence (whole entry): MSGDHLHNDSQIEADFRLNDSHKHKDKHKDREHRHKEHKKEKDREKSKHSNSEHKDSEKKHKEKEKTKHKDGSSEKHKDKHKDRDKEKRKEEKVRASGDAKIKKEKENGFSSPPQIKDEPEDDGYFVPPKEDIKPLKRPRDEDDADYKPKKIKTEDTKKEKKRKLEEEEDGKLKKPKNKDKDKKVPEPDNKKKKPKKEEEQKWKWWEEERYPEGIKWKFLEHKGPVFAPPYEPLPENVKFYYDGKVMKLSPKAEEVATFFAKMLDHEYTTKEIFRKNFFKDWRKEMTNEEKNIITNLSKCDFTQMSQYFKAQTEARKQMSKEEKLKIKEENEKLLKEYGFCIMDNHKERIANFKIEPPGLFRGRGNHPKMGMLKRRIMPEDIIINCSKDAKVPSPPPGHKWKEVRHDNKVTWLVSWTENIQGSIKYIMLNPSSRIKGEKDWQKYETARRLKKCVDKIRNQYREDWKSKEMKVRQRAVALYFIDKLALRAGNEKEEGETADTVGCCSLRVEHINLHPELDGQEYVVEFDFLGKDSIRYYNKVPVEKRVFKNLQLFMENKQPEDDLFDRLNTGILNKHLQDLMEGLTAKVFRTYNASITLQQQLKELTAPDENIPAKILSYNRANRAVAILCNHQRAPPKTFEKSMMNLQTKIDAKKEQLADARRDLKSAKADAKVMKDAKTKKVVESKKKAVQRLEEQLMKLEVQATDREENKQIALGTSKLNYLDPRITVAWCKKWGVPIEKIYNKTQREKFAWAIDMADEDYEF
The test is described as follows: Inhibition of human DNA topoisomerase 1 assessed as effect on relaxation of superhelical plasmid.

The subject of test [3] is Simian virus 40. The test is described as follows: Inhibition of SV40 DNA replication in human HeLa cells at 800 uM. The class given is functional. Conditions: Betapolyomavirus macacae, read-out: INH. An outline of the steps:
as §1

Another test has as its system SK-MEL-2. Kind of test: Cytotoxicity against human SK-MEL-2 cells. It is filed as functional. Conditions: read-out: ED50 (the source's name).

The structures appear in SMILES notation. ≈ marks a conversion by molar mass, not a printed value. Calls of active or inactive are those of the source. No cut-off for these calls is given here.

As to `CCCCCCC(C)CCCCCCCCCOC[C@H](O)COC1[C@@H](O)[C@H](O)[C@@H](O)[C@@H]1O` (stereo partly drawn) [SACROTRIDE A], the EC50 was 9.5 µg/mL (≈ 20.5 µM) in the test with SK-OV-3; greater than 10 µg/mL in the test on A549; 9.4 µg/mL (≈ 20.3 µM) with HCT-15; 9.8 µg/mL (≈ 21.2 µM) with XF498; greater than 10 µg/mL with SK-MEL-2. For the same compound, in the test on Simian virus 40 [1], the Activity result was “Dose-dependent effect”. The result in test [2] was inactive. Also, in the test on Simian virus 40 [3], the inhibition at 800 µM is greater than 90%.

These data come from ChEMBL document CHEMBL1141853, “A cyclitol derivative as a replication inhibitor from the marine sponge Petrosia sp” (1999).
